Measured values reported in ChEMBL document CHEMBL2176865, “Discovery of diarylhydantoins as new selective androgen receptor modulators” (J Med Chem, 2012).

Experiments:
Rattus norvegicus [1] = assay: Androgenic activity in ORX rat model assessed as ventral prostate weight at 30 mg/kg, po administered 4 days relative to sham-treated control; type: functional, Prostate gland
In short: (§1)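 Young (immature) rats castrated, left untreated one week, then dosed daily for four days (test agents orally; testosterone propionate subcutaneously). Untreated ORX and sham-operated rats as controls. Levator ani (anabolic) and ventral prostate (androgenic) weights normalised to body weight; activity % = (W/BW treated − W/BW ORX)/(W/BW sham − W/BW ORX) × 100; A50 = dose giving 50% activity.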

Rattus norvegicus [2] = assay: Anabolic activity in ORX rat model assessed as levator ani muscle weight at 30 mg/kg, po administered 4 days relative to sham-treated control; type: functional; in short: as §1
Rattus norvegicus [3] = assay: Androgenic activity in sc dosed ORX rat model assessed as dose required to induce 50% effect on ventral prostate weight administered 4 days; type: functional, Prostate gland; in short: as §1
Rattus norvegicus [4] = assay: Anabolic activity in sc dosed ORX rat model assessed as maximum effect on levator ani muscle weight administered 4 days relative to sham-treated control; type: functional; in short: as §1
Rattus norvegicus [5] = assay: Androgenic activity in ORX rat model assessed as ventral prostate weight at 1 mg/kg, sc administered 4 days relative to sham-treated control; type: functional, Prostate gland; conditions: route subcutaneous; in short: as §1
Rattus norvegicus [6] = assay: Anabolic activity in sc dosed ORX rat model assessed as dose required to induce 50% effect on levator ani muscle weight administered 4 days; type: functional; in short: as §1
Rattus norvegicus [7] = assay: Androgenic activity in sc dosed ORX rat model assessed as maximum effect on ventral prostate weight administered 4 days relative to sham-treated control; type: functional, Prostate gland; in short: as §1
Rattus norvegicus [8] = assay: Anabolic activity in ORX rat model assessed as levator ani muscle weight at 1 mg/kg, sc administered 4 days relative to sham-treated control; type: functional; conditions: route subcutaneous; in short: as §1

## C#CCN1C(=O)N(c2ccc(C#N)c(C(F)(F)F)c2)C(=O)C1(C)c1ccc(O)cc1 (racemic)
Rattus norvegicus [1]
  Activity: 19%
Rattus norvegicus [2]
  Activity: 95%

## CN1C(=O)N(c2ccc(Cl)c(Cl)c2)C(=O)C1(C)c1ccc(O)cc1 (racemic)
Rattus norvegicus [1]
  Activity: 0%
Rattus norvegicus [2]
  Activity: 12%

## CN1C(=O)N(c2ccc(C#N)c(C(F)(F)F)c2)C(=O)C1(C)c1ccc(O)cc1 (racemic)
Rattus norvegicus [1]
  Activity: 14%
Rattus norvegicus [2]
  Activity: 84%

## COc1cc(N2C(=O)N(C)C(C)(c3ccc(O)cc3)C2=O)ccc1C#N (racemic)
Rattus norvegicus [1]
  Activity: 51%
Rattus norvegicus [2]
  Activity: 96%

## Cc1c(N2C(=O)N(C)C(C)(c3ccc(O)cc3)C2=O)ccc(C#N)c1Cl (racemic)
Rattus norvegicus [1]
  Activity: 12%
Rattus norvegicus [2]
  Activity: 82%

## CCC(=O)O[C@H]1CC[C@H]2[C@@H]3CCC4=CC(=O)CC[C@]4(C)[C@H]3CC[C@]12C [TESTOSTERONE PROPIONATE]
Rattus norvegicus [3]
  Activity: 0.2 mg/kg
Rattus norvegicus [4]
  Activity: 130%
Rattus norvegicus [5]
  Activity: 73%
Rattus norvegicus [6]
  Activity: 0.3 mg/kg
Rattus norvegicus [7]
  Activity: 130%
Rattus norvegicus [8]
  Activity: 99%
